A short description of data set [1]: Selectivity index, ratio of TC50 for human HepG2 cells to EC50 for Leishmania major intracellular amastigotes harboring luciferase infected in mouse RAW264.7 cells. The format is toxicity, cell-based. Conditions: read-out: Selectivity Index. The gist of the method:
(§1)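 L. major amastigotes screened in duplicate or quadruplicate. Selectivity derived as HepG2 TC50 / L. major EC50.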

The subject of the next data set is Leishmania major. Kind of data set: Antileishmanial activity against Leishmania major intracellular amastigotes harboring luciferase infected in mouse RAW264.7 cells after 96 hrs by luminescence assay. The format is functional, organism-based. Conditions: RAW264.7, 96 h. Put shortly:
as §1

Data set [2] can be described thus: Selectivity index, ratio of TC50 for mouse NIH/3T3 cells to EC50 for Trypanosoma cruzi Tulahuen intracellular amastigote harboring beta-galactosidase. Format: toxicity, cell-based. Conditions: read-out: Selectivity Index. The gist of the method:
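NIH 3T3 cells, the host line for intracellular T. cruzi amastigote culture, tested for toxicity. Selectivity = NIH3T3 TC50 / T. cruzi EC50.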

Data set [3] in a line: Cytotoxicity against human HepG2 cells. The format is cell-based. Particulars: read-out: TC50 (the source's name).
A further data set relates to Trypanosoma cruzi. Kind of data set: Antitrypanosomal activity against Trypanosoma cruzi Tulahuen intracellular amastigote harboring beta-galactosidase infected in mouse NIH/3T3 cells after 96 hrs by CPRG reagent based assay. Particulars: NIH3T3, 96 h. The format is functional, organism-based.
For data set [4], the system named is Trypanosoma brucei brucei. Description: Antitrypanosomal activity against Trypanosoma brucei brucei 427 at 5 uM after 48 hrs by presto blue dye based fluorescence assay relative to control. The format is functional. Put shortly:
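Single-concentration screen of bloodstream T. brucei cultures at 5 μM, 5 × 10^4 cells/mL; percent proliferation inhibition recorded.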

For a further data set, the system named is Plasmodium falciparum. Kind of data set: Antimalarial activity against Plasmodium falciparum D6 trophozoites after 72 hrs by SYBR Green I dye-based fluorescence assay. Particulars: D6, 72 h. The format is functional, organism-based. The gist of the method: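 P. falciparum D6 strain; compounds run in duplicate or quadruplicate; EC50 determined from dose-response.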

Data set [5] is described as follows: Selectivity index, ratio of TC50 for human HepG2 cells to EC50 for Plasmodium falciparum D6 trophozoites. Format: toxicity. Particulars: read-out: Selectivity Index. Put shortly:
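P. falciparum D6 screened in duplicate or quadruplicate. Selectivity = HepG2 TC50 / P. falciparum EC50.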

A short description of data set [6]: Cytotoxicity against mouse NIH/3T3 cells. Format: cell-based, NIH3T3. Particulars: read-out: TC50 (the source's name).
A short description of data set [7]: Selectivity index, ratio of TC50 for human HepG2 cells to EC50 for Trypanosoma brucei brucei 427. Format: toxicity. Particulars: read-out: Selectivity Index.
The subject of data set [8] is Trypanosoma brucei brucei. Kind of data set: Antitrypanosomal activity against Trypanosoma brucei brucei 427 after 48 hrs by presto blue dye based fluorescence assay. Format: functional, organism-based. Particulars: Trypanosoma brucei, 427, 48 h.
The nature of data set [9]: Selectivity ratio of EC50 for antimalarial activity against Plasmodium falciparum W2 trophozoites to EC50 for atimalarial activity against Plasmodium falciparum D6 trophozoites. Format: functional.
The nature of data set [10]: Selectivity ratio of EC50 for antimalarial activity against Plasmodium falciparum C235 trophozoites to EC50 for atimalarial activity against Plasmodium falciparum D6 trophozoites. Format: functional.
In another data set the test system is Trypanosoma brucei. Description: Antiparasitic activity against Trypanosoma brucei. Format: functional, organism-based.

Usually EC50 stands for the concentration giving half of the maximal effect.

Turning to `CN(C)CC#Cc1cc2c(Nc3ccc(OCc4cccc(F)c4)c(Cl)c3)ncnc2s1`, the selectivity ratio in data set [1] was above 5.8; in [2], 16; in data set [5] it was above 21; in data set [7] it was above 13. For the same molecule, the EC50 with Leishmania major was 5.5 µM; in the data set on Trypanosoma cruzi it was 2.6 µM; in the data set on Plasmodium falciparum, 1.5 µM; in data set [8], 2.5 µM. The CC50 was above 32 µM in [3] and 41 µM in data set [6]. The molecule further gave an Activity in [4] above 75%.
Regarding `CN1CCN(CC#Cc2cc3c(Nc4ccc(OCc5cccc(F)c5)c(Cl)c4)ncnc3s2)CC1`, the selectivity ratio in data set [1] turned out to be 1.9; in [2], 1.9; in data set [5], 58; in data set [7], 15. The Ratio EC50 in data set [9] and in [10] was below 3 throughout. Also, the half-maximal effective concentration (EC50) in the data set with Leishmania major is 8.1 µM; in the data set with Trypanosoma cruzi, 3.5 µM; with Plasmodium falciparum, 0.26 µM; in data set [8] it was 1 µM. In addition, the CC50 came out at 15 µM in data set [3] and 6.7 µM in [6]. Also, the Activity in data set [4] is listed as above 75%.
With `COCC#Cc1cc2ncnc(Nc3ccc(OCc4cccc(F)c4)c(Cl)c3)c2s1`, the selectivity ratio in [1] is above 3.5; in data set [2], above 1.6; in data set [5], above 5.6; in [7], above 9.7. The EC50 with Leishmania major came to 9.4 µM; with Trypanosoma cruzi, 30.7 µM; with Plasmodium falciparum, 5.9 µM; in data set [8], 3.4 µM. Besides, the values for the CC50 in [3] and in data set [6] were above 33 µM and above 50 µM, respectively. Besides, in data set [4], the Activity was above 75%.
In the case of `Fc1cccc(COc2ccc(Nc3ncnc4sc(C#CCN5CCCC5)cc34)cc2Cl)c1`, the selectivity ratio is above 7 in data set [1] and above 214 in data set [5]. For the same molecule, the Ratio EC50 in data set [9] and in data set [10] was below 3 throughout. Further, the EC50 with Leishmania major is 4.3 µM; in the data set on Plasmodium falciparum, 0.14 µM; in data set [8], above 2.5 µM. In addition, the CC50 in [3] is above 30 µM. In addition, the Activity in [4] was above 75%.
As for `Fc1cccc(COc2ccc(Nc3ncnc4cc(C#Cc5ccccn5)sc34)cc2Cl)c1`, the selectivity ratio was 63 in data set [1], 2.3 in data set [2], 12 in data set [5] and 18 in data set [7]. The half-maximal effective concentration (EC50) worked out at 0.38 µM in the data set on Leishmania major, 12 µM in the data set with Trypanosoma cruzi, 2 µM in the data set with Plasmodium falciparum and 1.3 µM in data set [8]. The results for the CC50 in data set [3] and in data set [6] were 24 µM and 27 µM, respectively. In data set [4], this molecule registered an Activity above 75%.
In the case of `Fc1cccc(COc2ccc(Nc3ncnc4cc(C#CCN5CCCC5)sc34)cc2Cl)c1`, the selectivity ratio in [1] stood at 1.2; in [2] it was 3.6; in [5], 3.8; in data set [7] it was 18. Besides, the EC50 stood at 4.1 µM in the data set with Leishmania major, 1.8 µM in the data set on Trypanosoma cruzi, 1.3 µM with Plasmodium falciparum and 0.28 µM in data set [8]. Moreover, the results for the CC50 in data set [3] and in data set [6] were 4.9 µM and 6.4 µM, respectively. The Activity in data set [4] is above 75%.
On to `CC(C)(C)OC(=O)N1CCC[C@H]1C#Cc1cc2ncnc(Nc3ccc(OCc4cccc(F)c4)c(Cl)c3)c2s1`, for which the selectivity ratio in [1] is above 16; in data set [5], above 15; in data set [7], above 22. Besides, the EC50 was 1.6 µM with Leishmania major, above 50 µM in the data set on Trypanosoma cruzi, 1.7 µM in the data set on Plasmodium falciparum and 1.2 µM in data set [8]. Also, the CC50 was above 26 µM in data set [3] and above 100 µM in data set [6]. In addition, the Activity in data set [4] is given as above 75%.
Take `CN1CCN(CC#Cc2cc3ncnc(Nc4ccc(OCc5cccc(F)c5)c(Cl)c4)c3s2)CC1`: the Ratio EC50 in data set [9] and in data set [10] was below 3 each time. Further, the EC50 in the data set with Leishmania major was above 15 µM; in the data set with Trypanosoma cruzi, 2.1 µM; in the data set on Plasmodium falciparum, 0.64 µM; in [8], 2.5 µM. In addition, the values for the selectivity ratio in data set [2], in [5] and in [7] were 2.3, 17 and 4.3, respectively. Also, the CC50 was found to be 11 µM in [3] and 4.8 µM in [6]. For the same molecule, in [4], the Activity was above 75%.
In the case of `CN1CCN(CC#Cc2ccc3ncnc(Nc4ccc(OCc5cccc(F)c5)c(Cl)c4)c3c2)CC1`, the selectivity ratio in data set [1] came to 0.8; in [2], 2.9; in data set [5], 51; in data set [7], 8.2. In addition, the Ratio EC50 in [9] and in [10] was below 3 throughout. Further, the EC50 in the data set with Leishmania major worked out at 10 µM; in the data set on Trypanosoma cruzi it was 2.5 µM; with Plasmodium falciparum, 0.16 µM; in [8], 1 µM. The CC50 in [3] was 8.2 µM; in [6] it was 7.2 µM. In data set [4], the Activity is above 75%.
Turning to `Fc1cccc(COc2ccc(Nc3ncnc4cc(C#CCN5CCOCC5)sc34)cc2Cl)c1`, the selectivity ratio was above 3.8 in [1], 1.4 in data set [2] and above 9.7 in data set [5]. Also, the results for the concentration giving a half-maximal response (EC50) in the data set on Leishmania major, in the data set on Trypanosoma cruzi and in the data set on Plasmodium falciparum were 7.6 µM, 3.4 µM and 3 µM, respectively. Moreover, the CC50 is above 29 µM in [3] and 4.7 µM in data set [6]. In data set [4], the Activity came to 16%.
With `CCCN(CC#Cc1cc2c(Nc3ccc(OCc4cccc(F)c4)c(Cl)c3)ncnc2s1)CCC`, the selectivity ratio amounted to 12 in data set [1], 1.3 in data set [2] and 21 in data set [5]. Also, the Ratio EC50 in [9] and in data set [10] was below 3 in each case. Moreover, the EC50 in the data set on Leishmania major was found to be 1.4 µM; in the data set with Trypanosoma cruzi, 1.7 µM; with Plasmodium falciparum it was 0.8 µM. The results for the CC50 in [3] and in data set [6] were 17 µM and 2.2 µM, respectively. The same molecule yielded an Activity in data set [4] of 0%.
In the data set with Trypanosoma brucei, `CS(=O)(=O)CCNCc1ccc(-c2ccc3ncnc(Nc4ccc(OCc5cccc(F)c5)c(Cl)c4)c3c2)o1` [LAPATINIB] showed a concentration for a half-maximal effect (EC50) of 1.4 to 1.5 µM.
Regarding `Cc1ccc(C(=O)Nc2ccc(S(=O)(=O)O)c3cc(S(=O)(=O)O)cc(S(=O)(=O)O)c23)cc1NC(=O)c1cccc(NC(=O)Nc2cccc(C(=O)Nc3cc(C(=O)Nc4ccc(S(=O)(=O)O)c5cc(S(=O)(=O)O)cc(S(=O)(=O)O)c45)ccc3C)c2)c1` [SURAMIN], the EC50 in data set [8] is 0.04 µM.
With `Fc1cccc(COc2ccc(Nc3ncnc4cc(C#CC5CCCC5)sc34)cc2Cl)c1`, the EC50 is above 15 µM in the data set with Leishmania major, above 50 µM with Trypanosoma cruzi, 3.6 µM in the data set on Plasmodium falciparum and 0.76 µM in data set [8]. For the same molecule, the figures for the CC50 in [3] and in [6] were above 31 µM and above 100 µM, respectively. The Activity in [4] is reported as above 75%. For the same molecule, the selectivity ratio was above 8.6 in data set [5] and above 41 in data set [7].
With `Fc1cccc(COc2ccc(Nc3ncnc4sc(C#CCN5CCNCC5)cc34)cc2Cl)c1`, the selectivity ratio in [1] is 0.85; in data set [2], 6.4; in data set [5], 20; in data set [7] it was 4.1. Further, the Ratio EC50 in data set [9] and in data set [10] was below 3 throughout. Also, the half-maximal effective concentration (EC50) in the data set on Leishmania major was found to be 9.1 µM; in the data set on Trypanosoma cruzi it was 0.61 µM; with Plasmodium falciparum, 0.38 µM; in data set [8], 1.9 µM. Besides, the CC50 in data set [3] was 7.7 µM; in [6], 3.9 µM. Also, the Activity in data set [4] was above 75%.
Turning to `Fc1cccc(COc2ccc(Nc3ncnc4cc(C#C[C@@H]5CCCN5)sc34)cc2Cl)c1`, the selectivity ratio amounted to 2.3 in data set [1], 2.7 in [2], 10 in data set [5] and 44 in [7]. The Ratio EC50 in data set [9] and in data set [10] was below 3 throughout. The EC50 in the data set on Leishmania major worked out at 4.2 µM; in the data set on Trypanosoma cruzi, 3.7 µM; in the data set on Plasmodium falciparum, 0.94 µM; in [8], 0.22 µM. Further, the CC50 worked out at 9.6 µM in data set [3] and 10 µM in data set [6]. The Activity in data set [4] was above 75%.
